IA and Potency data for one compound are collected here from ChEMBL document CHEMBL1131019, “Minimal-size, constrained corticotropin-releasing factor agonists with i-(i+3) Glu-Lys and Lys-Glu bridges” (1998).

The species named for assay [1] is Rattus norvegicus. Put plainly: Percent in vito intrinsic activity (IA) was evaluated in pituitary cell culture assay. The class given is functional, Pituitary gland cell. In outline:
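ACTH release assay in cultured rat anterior pituitary cells from male Sprague–Dawley rats: 3-day culture, 1 h preincubation in 0.1% BSA medium, 3 h peptide exposure, ACTH in medium by radioimmunoassay. Intrinsic activity = ACTH released at maximal analogue dose divided by ACTH released at maximal CRF dose, ×100.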

For assay [2], the species on record is Rattus norvegicus. Put plainly: In vitro for agonist activity by measuring release of ACTH by rat pituitary cells in culture relative to human Corticotropin-Releasing factor (CRF). It is filed as functional, Pituitary gland cell. Put shortly:
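Male Sprague–Dawley rat anterior pituitary cells, collagenase-dissociated, plated at 0.16 × 10⁶ cells/well in 2% FBS medium. After 3 days, washed into 0.1% BSA medium, preincubated 1 h, washed again, then exposed to peptide for 3 h. Medium ACTH measured by radioimmunoassay.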

As for `CCCC[C@H](NC(=O)[C@H](CCC(=O)O)NC(=O)[C@H](CC(C)C)NC(=O)[C@H](CCCC)NC(=O)[C@H](CCC(=O)O)NC(=O)[C@H](CCCN=C(N)N)NC(=O)[C@H](CC(C)C)NC(=O)[C@H](CC(C)C)NC(=O)[C@H](Cc1c[nH]cn1)NC(=O)[C@@H](Cc1ccccc1)NC(=O)[C@@H](NC(=O)[C@H](CC(C)C)NC(=O)[C@H](CC(=O)O)NC(=O)[C@H](CC(C)C)NC(C)=O)[C@@H](C)O)C(=O)N[C@@H](C)C(=O)N[C@@H](CCCCN)C(=O)N[C@@H](C)C(=O)N[C@@H](CCC(=O)O)C(=O)N[C@@H](CCC(N)=O)C(=O)N[C@@H](CCC(=O)O)C(=O)N[C@@H](C)C(=O)N[C@@H](CCC(=O)O)C(=O)N1C(=O)[C@H](C)NC(=O)[C@H](C)NC(=O)[C@@H](N)CCC(=O)NCCCC[C@H]1C(=O)N[C@@H](CC(N)=O)C(=O)N[C@@H](CCCN=C(N)N)C(=O)N[C@@H](CC(C)C)C(=O)N[C@@H](CC(C)C)C(=O)N[C@@H](CC(C)C)C(=O)N[C@@H](CCC(=O)O)C(=O)N[C@@H](CCC(=O)O)C(=O)N[C@@H](C)C(N)=O`, the IA in the assay listed under Rattus norvegicus [1] turned out to be 93%. In the assay listed under Rattus norvegicus [2], this compound yielded a Potency of 0.073.
